These results are taken from article PMC7906590 (ACS Omega, 2021).

A short description of data set [1]: Photostability of solution, HPLC purity after 1 h of light exposure. It counts as physicochemical. The following applies: 1 h light exposure. The essentials:
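Test compound dissolved in acetonitrile–potassium dihydrogen phosphate solution. A reference solution was kept in the dark, and a second sample was exposed to light for 1 h. Purity of each was determined by HPLC with DAD detection.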

The target of data set [2] is adenosine A2A (hADORA2A) receptor (Homo sapiens, UniProt P29274). The experiment in a line: cAMP ELISA in NECA/ADA-stimulated hADORA2A-HEK293 cells. Format: cell-based. In general terms: In an ELISA, binding on a coated surface is turned into a signal by an enzyme label.
adenosine A2A (hADORA2A) receptor, sequence (P29274 whole entry): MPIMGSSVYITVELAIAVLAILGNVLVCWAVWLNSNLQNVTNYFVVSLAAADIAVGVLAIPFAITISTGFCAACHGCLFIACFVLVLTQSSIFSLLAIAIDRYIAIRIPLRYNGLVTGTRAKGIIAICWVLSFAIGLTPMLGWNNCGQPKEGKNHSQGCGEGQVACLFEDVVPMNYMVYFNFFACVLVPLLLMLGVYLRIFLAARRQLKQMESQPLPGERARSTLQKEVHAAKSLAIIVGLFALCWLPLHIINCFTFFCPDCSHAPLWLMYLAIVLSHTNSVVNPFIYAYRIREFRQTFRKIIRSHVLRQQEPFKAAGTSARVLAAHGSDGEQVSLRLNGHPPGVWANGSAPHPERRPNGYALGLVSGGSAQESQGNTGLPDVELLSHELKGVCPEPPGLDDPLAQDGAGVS

Structures are written as SMILES. pIC50: −log10 of the molar value.

For the molecule `CCn1c(=O)c2c(nc(/C=C/c3ccc(OC)c(OC)c3)n2C)n(CC)c1=O` [Istradefylline, istradefylline], the “isomerization after 1 h of light exposure” value in data set [1] is reported as “about 1/3”.
As to `Nc1ncnc2[nH]c(/C=C/c3ccccc3)nc12` [II-1-1, (E) -8-styryl-9H-purine-6-amine], the pIC50 (as a rule, the negative decadic logarithm of the IC50, by convention in mol/L) in data set [2] was < 3.38.
